Columns and labels:
[1] = melting temperature; fluorescence melt of hairpins on a sequencing array, two-state fit, raised by 9.35 °C to match UV melts; conditions: sodium 0.088 M
In short: (§1)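 To match UV melts, fitted temperatures were raised by 9.35 °C. These fits were bootstrapped two-state models that gave melting temperature and folding enthalpy, combined by inverse variance over four replicates. The input was normalised Cy3 fluorescence of library hairpins with annealed Cy3 and quencher oligos on a sequenced MiSeq flow cell, imaged in 50 mM Na-HEPES pH 8.0, 25 mM NaCl in 2.5 °C steps up to 60 °C.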

[2] = folding enthalpy; higher = less favourable; fluorescence melt of hairpins on a sequencing array, two-state fit; conditions: sodium 0.088 M
In short: as §1

Row | Sequence | Tm [1] | folding enthalpy [2]
1 | GATCTCGCAGGAGATC ((((((....)))))) | 57.5 °C | -50.6 kcal/mol
2 | GATCCTTCTTAGGATC ((((((....)))))) | 52.8 °C | -41.8 kcal/mol
3 | GGCTCCGCGAAAGCGGCC (((..(((....)))))) | 41.4 °C | -8.55 kcal/mol
4 | GGCTGGGGAAACCCAACC ((.((((....)))).)) | 45.8 °C | -27 kcal/mol
5 | GAGTTGGGAAACCAATTC ((.((((....)))).)) | 40 °C | -28.8 kcal/mol
6 | GTCGACGGAAACGTCGGC (.(((((....))))).) | 64.8 °C | -22.3 kcal/mol
7 | GATCGAGTCGTCGATC ((((((....)))))) | 54.9 °C | -35.6 kcal/mol
8 | GTACGCCCGAAAGGGTAC (((..(((....)))))) | 33.2 °C | -11.4 kcal/mol
9 | GACCCCGAAAGGGGAGTC ((((((....)))..))) | 44.6 °C | -9.87 kcal/mol
10 | GGGGGAGGAAACTCCTCC ((.((((....)))).)) | 53.4 °C | -22 kcal/mol
11 | GGCGTGTCGAAAGACGCC (((..(((....)))))) | 58.7 °C | -23.6 kcal/mol
12 | GATCGGGGGCCCGATC ((((((....)))))) | 59.7 °C | -40.1 kcal/mol
13 | GTTTGGCCGAAAGGCAAC (((..(((....)))))) | 37.7 °C | -11.5 kcal/mol
14 | GGCTGACGAAAGTCGCC (((.(((....)))))) | 59.6 °C | -28.9 kcal/mol
15 | GGCTCCGAAAGGAAGGCC ((((((....)))..))) | 52.6 °C | -29.7 kcal/mol
16 | GATCACTGAGGTGATC ((((((....)))))) | 59.4 °C | -40.5 kcal/mol
17 | CGCTTCGGAAACGACGCG (((.(((....))).))) | 51.5 °C | -48.8 kcal/mol
18 | TATACGAAAGTATA (((((....))))) | 42.1 °C | -14.9 kcal/mol
19 | GCACACCCGAAAGGGTGC (((..(((....)))))) | 38.6 °C | -5.94 kcal/mol

Row | Sequence | Tm [1] | folding enthalpy [2]
20 | GCTTGACGAAAGTCCAGC (((.(((....))).))) | 49.9 °C | -26.6 kcal/mol
21 | GCTGGTCGAAAGACAGC (((.(((....)))))) | 54.7 °C | -27.3 kcal/mol
22 | GGTGATGGAAACATTGCC ((..(((....)))..)) | 38.3 °C | -32.5 kcal/mol
23 | GTCTACGAAAGTAGGGAC ((((((....)))..))) | 32.3 °C | -16.2 kcal/mol
24 | GATCTGCCGGCAGATC ((((((....)))))) | 62.3 °C | -53.3 kcal/mol
25 | GTGCAAGGAAACTTACAC (((.(((....))).))) | 34.8 °C | -21.5 kcal/mol
26 | CGTTACGGAAACGTTACG (((.(((....))).))) | 48 °C | -26.9 kcal/mol
27 | GATCGTTCGTACGATC ((((((....)))))) | 55.5 °C | -44.1 kcal/mol
28 | GAGTATGGAAACGTACTC (((((.(....).))))) | 43.5 °C | -33.1 kcal/mol
29 | GGGAGCGAAAGCTACCC ((((((....))).))) | 62.8 °C | -15.7 kcal/mol
30 | GATCTGGGCCCAGATC ((((((....)))))) | 58.9 °C | -56.3 kcal/mol
31 | GACATGGAAACATGTC ((((((....)))))) | 56 °C | -38.2 kcal/mol
32 | GCGAAGCGAAAGCGCCGC (((..((....))..))) | 65.4 °C | -17.9 kcal/mol
33 | GGCGGCGAAAGCCTGGCC ((((((....)))..))) | 61.8 °C | -19.9 kcal/mol
34 | GCCTTAGAAATAAGGC ((((((....)))))) | 52.9 °C | -30.2 kcal/mol
35 | GCCCGACGAAAGTCCGGC (((.(((....))).))) | 51.8 °C | -30.7 kcal/mol
36 | GGATACGGAAACGTGTTC (.(.(((....))).).) | 32.2 °C | -18.8 kcal/mol
37 | GTATGCCGAAAGGCTTAC (((.(((....))).))) | 50.6 °C | -19 kcal/mol
38 | GGGCTTCGAAAGAACCCC (((.(((....))).))) | 47.6 °C | -20.5 kcal/mol
